Laboratory results from PMC4835239 (Leukemia & lymphoma, 2015).
“Also recorded” adds a separate entry of the source.

Key:
[1] = tested on: CLL cells; conditions: bortezomib; cited from earlier work
[2] = tested on: myeloma cells; conditions: bortezomib; cited from earlier work
[3] = tested on: chymotrypsin-like proteasome activity of CLL cells; assay: Proteasome activity assay in CLL cells from patient samples; format: in vivo, human
In short: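 Chymotrypsin-like proteasome activity was measured in CLL cells from patient whole blood with a validated commercial assay. Samples were taken at screening, pre- and post-dose day 1, pre-dose day 2, and pre- and post-dose days 8 and 9 of cycle 1. Dosing was a 30-min IV infusion, 20 mg/m2 on days 1–2, then 27, 36, 45 or 56 mg/m2 by cohort from day 8.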

[4] = tested on: relapsed/refractory CLL or small lymphocytic lymphoma (SLL); assay: Response assessment by IWCLL 2008 criteria; format: in vivo, human; conditions: all patients
[5] = tested on: patients with relapsed/refractory CLL or small lymphocytic lymphoma (SLL); assay: Phase I dose-escalation trial: toxicity assessment; format: in vivo
[6] = tested on: CLL cells; conditions: cited from earlier work
[7] = tested on: CLL; conditions: patients with CLL; cited from earlier work

Q: With `O=c1c(O)c(-c2ccc(O)c(O)c2)oc2cc(O)cc(O)c12` [quercetin] as the compound, how does the “Level of quercetin required to inhibit apoptosis” value [1] read?
A: 20 μm

Q: What about the “Level of quercetin required to inhibit apoptosis” value [2] of the same compound?
A: 40 μm

Q: For `CC(C)C[C@H](NC(=O)[C@H](CCc1ccccc1)NC(=O)CN1CCOCC1)C(=O)N[C@@H](Cc1ccccc1)C(=O)N[C@@H](CC(C)C)C(=O)[C@@]1(C)CO1` [Carfilzomib], which Chymotrypsin-like proteasome activity ([3]; by 24 hours after dosing) is on record?
A: partially recovered; also recorded: recovered partially

Q: And the Chymotrypsin-like proteasome activity ([3]; by day 8)?
A: rebound higher than pretreatment levels; also recorded: completely

Q: And the “Objective partial or complete responses (IWCLL 2008)” value [4]?
A: No objective partial or complete responses were observed

Q: And the “Maximum tolerated dose (MTD)” value ([5]; doses up to 56 mg/m^2 twice weekly for 3 weeks of a 4 week cycle)?
A: No maximum tolerated dose of carfilzomib was identified

Q: What about the “Dyspnea, incidence” value ([5]; grade 3, total n=19) of the same compound?
A: 1 number of patients

Q: What about the “Febrile neutropenia, incidence” value ([5]; grade 3, total n=19) of the same compound?
A: 1 number of patients

Q: What about the “Grade of electrolyte disturbances” value ([5]; human, in vivo) of the same compound?
A: ≤ 2 grade

Q: What about the “Infusion reaction or tumor lysis syndrome” value ([5]; in vivo) of the same compound?
A: No patient experienced an infusion reaction or tumor lysis syndrome

Q: What about the “Cytotoxicity against CLL cells in vitro” value [6] of the same compound?
A: significant cytotoxicity

Q: And the “Effect of human serum on cytotoxic activity against CLL cells” value ([6]; human versus fetal bovine serum)?
A: unaffected by human serum

Q: Which Objective clinical responses [7] does the source give for `CC(C)C[C@H](NC(=O)[C@H](Cc1ccccc1)NC(=O)c1cnccn1)B(O)O` [bortezomib] here?
A: no objective clinical responses
